# ChEMBL document CHEMBL4011654, “Mitochondria-Targeted Lupane Triterpenoid Derivatives and Their Selective Apoptosis-Inducing Anticancer Mechanisms” (J Med Chem, 2017)
# Calls of active or inactive are those of the source. The rule behind the calls is not given here.
# Legend:
# [1] = tested on: K562; experiment: Cytotoxicity against human K562 cells assessed as cell growth inhibition after 48 hrs by MTT assay; assay type: functional, cell-based; conditions: K562, 48 h
# Summary of the method: (§1)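 Suspension cells seeded at 5000/well (HL-60 in IMDM, K562 in RPMI, both with 10% FBS) and treated. MTT then added for 4 h at 37 °C; plates centrifuged at 3000 rpm for 30 min, medium removed, DMSO added, OD570 read. IC50 taken as concentration giving 50% growth inhibition; triplicate.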
# [2] = tested on: HL-60; experiment: Cytotoxicity against human HL60 cells assessed as cell growth inhibition after 48 hrs by MTT assay; assay type: functional, cell-based; conditions: HL-60, 48 h; summary of the method: as §1
# [3] = tested on: ECa-109 cell line; experiment: Cytotoxicity against human ECA109 cells assessed as cell growth inhibition after 48 hrs by MTT assay; assay type: functional, cell-based; conditions: ECa-109, 48 h
# Summary of the method: (§2)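 Adherent cells seeded at 5000/well, left 16−24 h, then exposed 48 h at 37 °C, 5% CO2 in RPMI with 10% FBS. Medium refreshed, MTT added for 4 h at 37 °C, medium removed, formazan dissolved in DMSO, OD570 read. IC50 taken as concentration inhibiting growth by 50%; triplicate.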
# [4] = tested on: A549; experiment: Cytotoxicity against human A549 cells assessed as cell growth inhibition after 48 hrs by MTT assay; assay type: functional, cell-based; conditions: A549, 48 h; summary of the method: as §2
# [5] = tested on: HepG2; experiment: Cytotoxicity against human HepG2 cells assessed as cell growth inhibition after 48 hrs by MTT assay; assay type: functional, cell-based; conditions: HepG2, 48 h; summary of the method: as §2
# [6] = tested on: L02; experiment: Cytotoxicity against human HL-7702 cells assessed as cell growth inhibition after 48 hrs by MTT assay; assay type: cell-based; conditions: L02, 48 h; summary of the method: as §2
# [7] = tested on: K562; experiment: Induction of apoptosis in human K562 cells assessed as viable cells at 1 uM after 48 hrs by Annexin V-FITC/propidium iodide-staining based flow cytometric analysis (reference value: 95.75 to 96.56%); assay type: functional; conditions: K562, 48 h, read-out: Activity
# Summary of the method: (§3)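 K562 seeded at 4 × 10^5 cells/well, 12 h, then exposed 48 h. Cells washed in ice-cold PBS, suspended in binding buffer, stained with annexin V-FITC and PI for 15 min at room temperature in the dark, and read by flow cytometry within 1 h. Cells counted as early/late apoptotic as % of total; n = 3.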
# [8] = tested on: K562; experiment: Induction of apoptosis in human K562 cells assessed as early apoptotic cells at 1 uM after 48 hrs by Annexin V-FITC/propidium iodide-staining based flow cytometric analysis (reference value: 0.92 to 1.45%); assay type: functional; summary of the method: as §3
# [9] = tested on: K562; experiment: Induction of apoptosis in human K562 cells assessed as late apoptotic cells at 1 uM after 48 hrs by Annexin V-FITC/propidium iodide-staining based flow cytometric analysis (reference value: 2.25 to 2.67%); assay type: functional; summary of the method: as §3
# [10] = tested on: K562; experiment: Induction of apoptosis in human K562 cells assessed as necrotic cells at 1 uM after 48 hrs by Annexin V-FITC/propidium iodide-staining based flow cytometric analysis (reference value: 0.13 to 0.27%); assay type: functional; summary of the method: as §3
# [11] = tested on: K562; experiment: Induction of apoptosis in human K562 cells assessed as viable cells at 2 uM after 48 hrs by Annexin V-FITC/propidium iodide-staining based flow cytometric analysis (reference value: 95.75 to 96.56%); assay type: functional; conditions: K562, 48 h, read-out: Activity; summary of the method: as §3
# [12] = tested on: K562; experiment: Induction of apoptosis in human K562 cells assessed as early apoptotic cells at 2 uM after 48 hrs by Annexin V-FITC/propidium iodide-staining based flow cytometric analysis (reference value: 0.92 to 1.45%); assay type: functional; summary of the method: as §3
# [13] = tested on: K562; experiment: Induction of apoptosis in human K562 cells assessed as late apoptotic cells at 2 uM after 48 hrs by Annexin V-FITC/propidium iodide-staining based flow cytometric analysis (reference value: 2.25 to 2.67%); assay type: functional; summary of the method: as §3
# [14] = tested on: K562; experiment: Induction of apoptosis in human K562 cells assessed as necrotic cells at 2 uM after 48 hrs by Annexin V-FITC/propidium iodide-staining based flow cytometric analysis (reference value: 0.13 to 0.27%); assay type: functional; summary of the method: as §3
# [15] = tested on: K562; experiment: Induction of apoptosis in human K562 cells assessed as viable cells at 3 uM after 48 hrs by Annexin V-FITC/propidium iodide-staining based flow cytometric analysis (reference value: 95.75 to 96.56%); assay type: functional; conditions: K562, 48 h, read-out: Activity; summary of the method: as §3
# [16] = tested on: K562; experiment: Induction of apoptosis in human K562 cells assessed as early apoptotic cells at 3 uM after 48 hrs by Annexin V-FITC/propidium iodide-staining based flow cytometric analysis (reference value: 0.92 to 1.45%); assay type: functional; summary of the method: as §3
# [17] = tested on: K562; experiment: Induction of apoptosis in human K562 cells assessed as late apoptotic cells at 3 uM after 48 hrs by Annexin V-FITC/propidium iodide-staining based flow cytometric analysis (reference value: 2.25 to 2.67%); assay type: functional; summary of the method: as §3
# [18] = tested on: K562; experiment: Induction of apoptosis in human K562 cells assessed as necrotic cells at 3 uM after 48 hrs by Annexin V-FITC/propidium iodide-staining based flow cytometric analysis (reference value: 0.13 to 0.27%); assay type: functional; summary of the method: as §3
# [19] = tested on: K562; experiment: Decrease in mitochondrial membrane potential in human K562 cells at 1 to 2 uM after 48 hrs by JC-1 staining based fluorescence microscopic analysis; assay type: functional, cell-based
# Summary of the method: (§4)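 K562 seeded at 4 × 10^5 cells/well, after 12 h treated 48 h. Cells washed in ice-cold PBS, loaded with JC-1 ([…]) at 37 °C for 15 min, rinsed, and analysed by flow cytometry (% cells with red aggregates) and fluorescence microscopy (red aggregates vs green monomers).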
# [20] = tested on: K562; experiment: Decrease in mitochondrial membrane potential in human K562 cells after 48 hrs by JC-1 staining based flow cytometry; assay type: functional, cell-based; summary of the method: as §4
# [21] = tested on: K562; experiment: Induction of ROS generation in human K562 cells at 1 uM after 48 hrs by DCFH-DA probe based flow cytometric analysis relative to control; assay type: functional
# Summary of the method: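 K562 seeded at 4 × 10^5 cells/well, 12 h, then treated 48 h. Washed cells loaded with DCFH-DA in FBS-free medium at 37 °C for 30 min, rinsed, read by flow cytometry. ROSup was the positive control; mean ± SD, n = 3.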
# [22] = tested on: K562; experiment: Induction of mitochondrial membrane depolarization in human K562 cells assessed as cells with intact mitochondrial membrane potential at 2 uM after 48 hrs by JC-1 staining based flow cytometric analysis (reference value: 97.63 to 97.67%); assay type: functional; summary of the method: as §4
# [23] = tested on: K562; experiment: Induction of mitochondrial membrane depolarization in human K562 cells assessed as cells with mitochondrial membrane potential loss at 2 uM after 48 hrs by JC-1 staining based flow cytometric analysis (reference value: 1.89 to 2.23%); assay type: functional
# [24] = tested on: K562; experiment: Induction of mitochondrial membrane depolarization in human K562 cells assessed as cells with intact mitochondrial membrane potential at 4 uM after 48 hrs by JC-1 staining based flow cytometric analysis (reference value: 97.63 to 97.67%); assay type: functional
# [25] = tested on: K562; experiment: Induction of mitochondrial membrane depolarization in human K562 cells assessed as cells with mitochondrial membrane potential loss at 4 uM after 48 hrs by JC-1 staining based flow cytometric analysis (reference value: 1.89 to 2.23%); assay type: functional
# [26] = tested on: K562; experiment: Induction of mitochondrial membrane depolarization in human K562 cells assessed as cells with intact mitochondrial membrane potential at 6 uM after 48 hrs by JC-1 staining based flow cytometric analysis (reference value: 97.63 to 97.67%); assay type: functional
# [27] = tested on: K562; experiment: Induction of mitochondrial membrane depolarization in human K562 cells assessed as cells with mitochondrial membrane potential loss at 6 uM after 48 hrs by JC-1 staining based flow cytometric analysis (reference value: 1.89 to 2.23%); assay type: functional
# [28] = tested on: K562; experiment: Induction of apoptosis in human K562 cells assessed as upregulation of cleaved PARP up to 6 uM after 48 hrs by Western blot analysis; assay type: functional, cell-based
# [29] = tested on: K562; experiment: Induction of apoptosis in human K562 cells assessed as decrease in cytochrome c level in mitochondria up to 6 uM after 48 hrs by Western blot analysis; assay type: functional, cell-based
# Summary of the method: (§5)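 K562 treated 48 h, then lysed on ice for 30 min; cytosolic and mitochondrial fractions isolated by kit where needed, protein measured by BCA. 60 μg/lane run on SDS-PAGE, transferred to PVDF, blocked in 5% milk/TBST for 4 h. Probed for cytochrome c, caspase-9, caspase-3 (total/cleaved), PARP; alkaline phosphatase secondary.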
# [30] = tested on: K562; experiment: Induction of apoptosis in human K562 cells assessed as increase in cytosolic cytochrome c level up to 6 uM after 48 hrs by Western blot analysis; assay type: functional, cell-based; summary of the method: as §5
# [31] = tested on: K562; experiment: Induction of apoptosis in human K562 cells after 48 hrs by Annexin V-FITC/propidium iodide-staining based flow cytometric analysis; assay type: functional, cell-based; summary of the method: as §3
smiles,measurement,setting,value
O=C(O)CCCC[P+](c1ccccc1)(c1ccccc1)c1ccccc1,IC50,[1],> 200 µM
same,IC50,[2],118 µM
same,IC50,[3],112 µM
same,IC50,[4],172 µM
same,IC50,[5],158 µM
same,IC50,[6],> 200 µM
C=C(C)[C@@H]1CC[C@]2(COC(=O)CCCC[P+](c3ccccc3)(c3ccccc3)c3ccccc3)CC[C@]3(C)[C@H](CC[C@@H]4[C@@]5(C)CC[C@H](OC(C)=O)C(C)(C)[C@@H]5CC[C@]43C)[C@@H]12,IC50,[1],0.62 µM
same,IC50,[2],0.58 µM
same,IC50,[3],1.41 µM
same,IC50,[4],0.83 µM
same,IC50,[5],2.42 µM
same,IC50,[6],7.18 µM
C=C(C)[C@@H]1CC[C@]2(CO)CC[C@]3(C)[C@H](CC[C@@H]4[C@@]5(C)CC[C@H](O)C(C)(C)[C@@H]5CC[C@]43C)[C@@H]12 [BETULIN],IC50,[1],12.9 µM
same,IC50,[2],30.9 µM
same,IC50,[3],26.6 µM
same,IC50,[4],18.2 µM
same,IC50,[5],10.7 µM
same,IC50,[6],26.8 µM
C=C(C)[C@@H]1CC[C@]2(C(=O)O)CC[C@]3(C)[C@H](CC[C@@H]4[C@@]5(C)CC[C@H](OC(=O)CCCC[P+](c6ccccc6)(c6ccccc6)c6ccccc6)C(C)(C)[C@@H]5CC[C@]43C)[C@@H]12.[Br-],IC50,[1],1.24 µM
same,IC50,[2],0.32 µM
same,IC50,[3],0.92 µM
same,IC50,[4],1.26 µM
same,IC50,[5],1.07 µM
same,IC50,[6],4.92 µM
same,viability at 1 µM,[7],81%
same,Activity,[8],9.55%
same,Activity,[9],9.35%
same,Activity,[10],0.14%
same,viability at 2 µM,[11],72.6%
same,Activity,[12],10.78%
same,Activity,[13],16.43%
same,Activity,[14],0.23%
same,viability at 3 µM,[15],61.4%
same,Activity,[16],11.47%
same,Activity,[17],26.46%
same,Activity,[18],0.7%
same,Activity,[19],Active
same,Activity,[20],Dose-dependent effect
same,Activity,[21],50%
same,Activity,[22],75.16%
same,Activity,[23],24.68%
same,Activity,[24],41.5%
same,Activity,[25],58.36%
same,Activity,[26],27.63%
same,Activity,[27],72.12%
same,Activity,[28],Active
same,Activity,[29],Active
same,Activity,[30],Active
same,Activity,[31],Dose-dependent effect
